Target: T1, Proteinase-activated receptor 1 (Homo sapiens, UniProt P25116)
T1 sequence (P25116 whole entry): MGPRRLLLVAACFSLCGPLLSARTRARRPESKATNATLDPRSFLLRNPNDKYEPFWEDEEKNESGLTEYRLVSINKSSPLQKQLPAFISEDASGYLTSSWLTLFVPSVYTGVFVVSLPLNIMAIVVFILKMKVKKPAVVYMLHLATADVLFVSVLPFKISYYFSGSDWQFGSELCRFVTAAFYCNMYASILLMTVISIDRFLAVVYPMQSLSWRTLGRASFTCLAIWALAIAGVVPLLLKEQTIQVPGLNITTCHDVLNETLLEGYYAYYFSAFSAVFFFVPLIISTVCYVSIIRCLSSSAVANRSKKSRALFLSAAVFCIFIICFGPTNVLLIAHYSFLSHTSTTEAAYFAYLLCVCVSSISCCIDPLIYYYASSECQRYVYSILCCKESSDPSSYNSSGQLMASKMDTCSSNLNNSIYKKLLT
Experiment: Negative allosteric modulation of PAR1 in human EAhy926 cells assessed as reduction in TFLLRN-NH2-induced intracellular calcium mobilization incubated for 15 mins followed by TFLLRN-NH2 addition by Fluo-4-AM dye based fluorescence assay
In short: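 Adherent EA.hy926 endothelial cells in 96-well format, intracellular Ca2+ mobilization triggered by PAR1 agonist TFLLRN-NH2 at 5 µM; single-point % inhibition at 10 µM (n = 4 wells, SEM); 7-point concentration-response curves, 3 wells per concentration, pIC50 from 4-variable non-linear regression; average IC50 ± SEM over independent assays.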

IC50: 0.794 µM
SMILES: CCCC(=O)Nc1cccc(NC(=O)c2ccccc2Br)c1

— BindingDB's records for doi:10.1016/j.bmc.2019.06.043 (Marquette University, 2019)
